The list is not random: actives were taken first. Their share in the collection is about 1.9%.
Rin1 Abl inh = human Rin1-Abl interaction inhibition; TR-FRET Rin1/Abl binding, biochemical; inhibition, % at 7.35 µM; hit rate 0.4% among 360,000; AID 588664; in the data active = inhibition above about 5%, passing the limit was not always enough
TDP2 inh = blocks human TDP2 phosphodiesterase activity. O95551. recombinant TDP2, T5PNP hydrolysis, p-nitrophenol absorbance 415 nm. inhibition, % at 12.8 µM. hit rate 0.34% among 370,000. AID 720702;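 active = inhibition above the mean of all tested compounds plus 3 SD, set per campaign, cut at about 25% in these data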;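 note: 0% = DMSO with enzyme and 100% = buffer with substrate but no TDP2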
Target sequence (O95551 whole entry, looked up): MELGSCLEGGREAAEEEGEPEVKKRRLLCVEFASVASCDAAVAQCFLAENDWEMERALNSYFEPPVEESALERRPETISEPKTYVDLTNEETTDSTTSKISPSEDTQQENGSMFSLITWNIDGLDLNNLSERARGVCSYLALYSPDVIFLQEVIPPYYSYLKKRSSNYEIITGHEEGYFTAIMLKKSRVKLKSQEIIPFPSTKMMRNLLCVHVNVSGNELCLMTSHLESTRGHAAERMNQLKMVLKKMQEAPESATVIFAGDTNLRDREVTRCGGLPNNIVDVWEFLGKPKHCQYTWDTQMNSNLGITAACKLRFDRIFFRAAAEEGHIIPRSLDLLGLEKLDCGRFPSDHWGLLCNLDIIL
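test system = human TDP2 enzyme | input = TDP2 enzyme at 120 nM final | medium = 50 mM Tris-HCl pH 7.5 with Mg2+, KCl, DTT, BSA | also added = T5PNP substrate, 5 mM | times = 2 h at 37 °C | technique = epi absorbance | benchmarks = high control without enzyme, low control DMSO plus TDP2 | replication = each compound tested once, singlicate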
UHRF1 MBD2 ctr = UHRF1 methyl-DNA binding inhibition; Q96T88; UHRF1 binding to methylated oligo, TR-FRET; inhibition, % at 4.4 µM; hit rate 0.75% among 370,000; AID 687016; in the data active = inhibition above about 21%;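 note: UHRF1 SRA domain binding a hemimethylated CpG hairpin DNA probe; 0% = median of test compound wells and 100% = reference inhibitor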
MBD2 DNA inh = inhibitors of human MBD2 binding to methylated oligonucleotide | hit rate 0.31% among 370,000 | inhibition, % at 4.4 µM | TR-FRET | AID 686964 | Q9UBB5; in the data active = inhibition above about 13%
LEDGF integ inh = blocks HIV-1 LEDGF/p75-dependent DNA integration; inhibition, % at 3.7 µM; TR-FRET IN-LEDGF/p75 DNA integration, Eu/Cy5; AID 743269; hit rate 0.64% among 370,000;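 active = inhibition above the screen-wide mean plus 3 SD, cut at about 13% in these data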;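 note: signal is the Cy5 over europium emission ratio at 671 and 618 nm; 0% = plate median of compound wells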
Active calls of the source: *; · = not tested or not shown.

SMILES | Rin1 Abl inh | TDP2 inh | UHRF1 MBD2 ctr | MBD2 DNA inh | LEDGF integ inh
O=C(NNc1ccccc1[N+](=O)[O-])Nc1ccc(Cl)c(Cl)c1 | -2.9 | -14.6 | 0.7 | 0.1 | -3.0
Cc1ccc(CN2CCCCC(NC(=O)c3ccccc3C)C2=O)cc1 (configuration not stated) | · | 7.1 | 0.2 | 2.3 | -3.0
Cc1cc(S(=O)(=O)N2CCCC(N(C)CCc3ccccn3)C2)c(C)cc1Cl (configuration not stated) | 1.6 | 8.4 | 23.5* | 8.7 | 3.4
O=C(CCCC(=O)N1CCc2ccccc21)N1CCc2ccccc21 | -0.1 | -5.1 | 9.1 | 8.7 | -2.4
CN(CCOC(=O)c1cc2ccccc2o1)C1CN(Cc2cn(Cc3ccccc3Cl)nn2)S(=O)(=O)C1 (configuration not stated) | · | 11.5 | -1.0 | 5.1 | -0.9
COC(=O)c1ccc2nc(-c3ccc(OC)c(OC)c3)c(Cc3ccccc3OC)n2c1 | 3.5 | 4.7 | 22.7* | 7.7 | -3.6
CCOC(=O)c1sc2nc(C)nc(NCCc3ccccn3)c2c1C | -1.9 | 4.3 | 68.7* | -5.7 | 2.6
Cc1occc1-c1nnc(SCC(=O)Nc2ccncc2)n1-c1ccccc1 | · | 6.5 | -1.2 | 4.4 | 2.6
Cc1cc2c(cc1C)C(c1ccccc1Br)CC(=O)N2 (configuration not stated) | 0.4 | -1.5 | 22.9* | 10.1 | 9.6
Cc1cccc(C(O)c2ncc(-c3ccc4ccccc4c3)[nH]2)c1C (configuration not stated) | 1.4 | 0.5 | 30.4* | 3.8 | -6.2
COC(=O)c1ccc2nc(-c3ccc(C#N)cc3)c(Cc3cccc(Cl)c3)n2c1 | · | 5.1 | 21.2* | 2.9 | 1.1
COc1cnc(-c2ccccn2)nc1Oc1ccccc1Cl | -6.3 | 4.0 | 0.3 | -0.2 | 4.6
CC(=O)Nc1ncc2c(n1)CC(c1ccco1)CC2=O (configuration not stated) | 0.6 | -2.9 | -2.3 | -2.8 | -3.0
CC(=O)N(c1ccccc1C)C1CCCC1 | 1.1 | 0.2 | 2.0 | 3.7 | -2.0
Oc1cccc(C=NCc2ccccc2)c1O | 5.2 | 10.1 | 7.3 | -0.8 | 65.5*
COC(=O)c1cc(NC(=O)CC2SCCNC2=O)cc(C(=O)OC)c1 (configuration not stated) | -0.7 | 5.0 | -1.1 | -4.1 | 0.0
Cc1ccc(C(=O)NC2CCCCN(Cc3cccc(F)c3)C2=O)cc1 (configuration not stated) | · | -7.6 | 2.0 | 2.9 | 5.8
CCn1cc(C(=O)NCCCN2CCN(C)CC2)c(=O)c2cc(S(=O)(=O)N3CCc4ccccc4C3)ccc21 | 5.6 | 8.1 | 41.4* | -5.7 | -0.9
O=C(CN1CCN(S(=O)(=O)c2ccc(F)cc2)CC1)c1ccc(O)c(O)c1 | -5.2 | 13.0 | -0.4 | 1.7 | 12.6
C/C(=N\NC(=O)c1ccc([N+](=O)[O-])cc1)c1c(O)cc(C)oc1=O | 2.6 | 7.6 | 0.3 | -3.3 | 4.7
Clc1ccc(Nc2nc(-c3ccncc3)cs2)cc1 | 2.2 | -1.1 | -0.4 | -1.7 | -1.8
CCCCc1nc(Cl)c(C#N)c2c1CCCC2 | 2.0 | 2.3 | 38.0* | 0.1 | -3.0
O=C(C1CCCN1S(=O)(=O)c1ccc(Br)s1)N1CCc2ccccc2C1 (configuration not stated) | · | -0.1 | 1.4 | -0.4 | 2.1
COC(=O)[C@@H]1CCCN1Cc1nc(Cc2ccc(OC)c(OC)c2)no1 | 0.7 | -3.8 | 33.0* | -2.5 | 0.7
Cc1nc2ccc(NC(=O)c3ccc(S(=O)(=O)N(C)c4ccccc4)cc3)cc2s1 | -1.8 | -15.5 | 26.1* | 1.3 | 4.6
SMILES | Rin1 Abl inh | TDP2 inh | UHRF1 MBD2 ctr | MBD2 DNA inh | LEDGF integ inh
CC1COCC(C)N1S(=O)(=O)c1ccc2c(c1)CCN2C(=O)C1CCC1 (configuration not stated) | · | 6.4 | 4.2 | -1.6 | -2.1
Cc1cc(-c2n[nH]c(=S)n2N=Cc2cc(Br)ccc2F)n[nH]1 | · | -11.9 | 1.5 | 2.5 | 3.1
CC(=O)c1nn(-c2ccc(Cl)cc2)cc1C(=O)c1ccc(C)cc1 | -1.7 | -12.3 | 26.4* | 9.3 | -4.1
CCOC(=O)C1=C(COC(=O)COc2ccc(C#N)cc2)NC(=O)NC1C (configuration not stated) | 3.6 | -4.6 | 22.2* | 11.1 | 8.1
O=C1COc2ccc(C(=O)COC(=O)CNS(=O)(=O)c3cccc(F)c3)cc2N1 | 0.7 | 5.8 | 20.2 | 17.6* | 3.2
Cc1ccc(C)c2[nH]c(=O)c(CN(Cc3ccc4c(c3)OCO4)Cc3nnnn3Cc3ccco3)cc12 | -2.4 | -1.8 | 3.6 | 2.1 | 17.6*
C=C(C)CSc1nnc(-c2cc(-c3ccc(OC)cc3)n[nH]2)n1N | · | 15.1 | 0.8 | -0.9 | 1.6
CC(C)N1CCC(C)(C(=O)Nc2cccc(Oc3ccccc3)c2)C1 (configuration not stated) | 2.0 | 5.2 | 30.7* | -0.7 | -2.8
COc1cccc(O)c1CN1CCC(C(=O)Nc2ccc(Oc3cccnc3)cc2)CC1 | -0.2 | -6.6 | 1.2 | 1.1 | -4.0
COC(=O)[C@]12C[C@H](CC(=O)NCc3ccccc3)C(=O)N(Cc3cccc4ccccc34)C1=C[C@H](C1CCCC1)O[C@@H]2C | · | -16.8 | 3.0 | -3.6 | 2.3
COc1ccc(NC(=O)CSCC(=O)N2c3ccccc3CCc3ccccc32)cc1 | -1.2 | -6.5 | -2.2 | -8.2 | -2.6
Cc1c(C(Nc2ccccn2)c2ccccc2)c(=O)n(-c2ccccc2)n1C (configuration not stated) | -0.6 | 9.4 | 21.8* | 7.7 | -0.9
O=C(CSc1ccc(-c2cccs2)nn1)c1cccs1 | -4.0 | 6.5 | 23.0* | 9.0 | 0.1
CCOC(=O)c1c(C)n(CCNC(C)=O)c2ccc(OC)cc12 | 1.6 | -1.4 | 2.1 | -1.9 | 2.2
COC(=O)CSc1nnc(-c2cc(-c3ccccc3)n[nH]2)n1N | · | -9.4 | -0.2 | -1.2 | 2.5
COC(=O)c1ccc2nc(-c3ccc(C#N)cc3)c(Cc3ccsc3)n2c1 | · | 1.8 | 21.8* | 5.0 | 0.3
O=C(/C=C/c1ccco1)Nc1cccc(NC(=O)/C=C/c2ccco2)n1 | -0.3 | -9.3 | 21.1* | 10.8 | 10.6
CC(C)CCn1c(COc2ccccc2)n[nH]c1=S | 2.2 | -11.3 | 21.4* | 0.3 | -2.2
Cc1cc(N2CCN(C(c3ccnc4ccccc34)c3nnnn3-c3c(C)cccc3C)CC2)c2ccccc2n1 (configuration not stated) | · | 6.3 | 24.3* | 2.6 | 0.0
Cc1cc(-c2cc(NC(=O)Cc3c[nH]c4ccccc34)ccc2Nc2cccnc2)ccc1F | · | -2.1 | -3.4 | 1.4 | -4.5
CN=c1sc(C(=O)Nc2ccccc2)c(C)n1C | -1.2 | 2.8 | -2.2 | -2.4 | 0.3
COc1ccc(-c2nc3c(C)cc(Br)cn3c2Cc2cccc(Cl)c2)cc1OC | -83.3 | 3.7 | 21.6* | 7.3 | -2.6
O=S1(=O)c2ccc(N3CCC[C@@H]3CO)cc2O[C@@H]2CCN1C2 | · | 1.7 | 9.7 | 4.1 | -0.2
C#CCNC(=O)C[C@H]1C[C@@]2(C(=O)OC)C(=C[C@H](C(C)C)O[C@@H]2C2CC2)N(CCc2ccc(OC)c(OC)c2)C1=O | · | -4.8 | -3.7 | 1.0 | -0.1
